Test results: ChEMBL document CHEMBL4014343 (J Med Chem, 2017)
Activity calls are given as the source filed them. The calls are words filed in the database; no cut-off is given here.

Tests used:
[1] = molecular target: T1, Aurora kinase A (Homo sapiens) (UniProt O14965); assay: Inhibition of human N-terminal GST/His6-tagged Aurora A (M1 to S403 residues) expressed in baculovirus infected sf9 cells at 1 uM using tetra(LRRLSLG) as substrate by filter binding assay
T1 sequence (whole entry): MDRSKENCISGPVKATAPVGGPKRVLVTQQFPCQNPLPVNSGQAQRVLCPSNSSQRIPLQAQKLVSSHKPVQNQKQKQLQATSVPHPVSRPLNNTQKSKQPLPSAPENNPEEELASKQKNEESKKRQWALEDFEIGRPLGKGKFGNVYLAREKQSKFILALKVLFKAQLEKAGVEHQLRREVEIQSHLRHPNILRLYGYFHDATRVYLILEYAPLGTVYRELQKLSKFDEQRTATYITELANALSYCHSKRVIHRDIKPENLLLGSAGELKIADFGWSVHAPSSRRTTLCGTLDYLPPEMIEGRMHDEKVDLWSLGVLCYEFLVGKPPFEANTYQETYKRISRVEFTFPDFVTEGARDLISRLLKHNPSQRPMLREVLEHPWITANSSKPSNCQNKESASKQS
How it was run: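 Single-point profiling at 1 μM in a 22-kinase panel, performed externally by ProQinase; activity read as residual percent of control.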

MCF7 = assay: Induction of apoptosis in human MCF7 cells at 0.5 uM after 24 hrs by Annexin V-FITC/propidium iodide staining based FACS analysis; type: functional, cell-based
How it was run: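 MCF7 grown 24 h in DMEM/10% FBS/1% PS, exposed 24 h, pelleted, stained with FITC-annexin V in HEPES binding buffer (pH 7.4, 1.8 mM CaCl2) 15 min dark at rt, then PI 10 min, analysed by flow cytometry; bortezomib positive control.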

SR = assay: Growth inhibition of human SR cells incubated for 48 hrs by sulforhodamine B assay; type: functional, cell-based
How it was run: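 NCI-60 panel growth inhibition, run by the U.S. National Cancer Institute; GI50 values are means of two test series.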

NCI-H460 = assay: Growth inhibition of human NCI-H460 cells incubated for 48 hrs by sulforhodamine B assay; type: functional, cell-based
SNB-75 = assay: Growth inhibition of human SNB75 cells incubated for 48 hrs by sulforhodamine B assay; type: functional, cell-based
LOX IMVI = assay: Growth inhibition of human LOXIMVI cells incubated for 48 hrs by sulforhodamine B assay; type: functional, cell-based

With `CN1CCN(CCO/N=C2/C(=C3/C(=O)Nc4ccccc43)Nc3ccccc32)CC1` the inhibition [1] was “inactive”, the Activity (MCF7) was “Active” and the “growth inhibition (GI)” value (SR) was “Active”. For the same compound, the “growth inhibition (GI)” value (NCI-H460) was “Active”, the “growth inhibition (GI)” value (SNB-75) was “Active” and the “growth inhibition (GI)” value (LOX IMVI) was “Active”.
